Converted amounts (≈) assume the structure as drawn.
What was measured:
[1] = tested on: MCF7; test: Cytotoxicity against human MCF7 cells assessed as cell growth after 2 days by sulforhodamine B assay; assay type: functional; details: MCF7, 48 h
Summary of the method: (§1)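 NCI cell lines were run by the Monks method: cells were plated with compounds from DMSO stocks and incubated 2 days at 37 °C in 5% CO2, in duplicate. Cells were fixed with cold TCA, stained with 0.4% SRB, and the bound dye was solubilized in 10 mM tris-base and read at 515 nm. The zero-day control was subtracted, and GI50 was taken from the curves.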

[2] = tested on: NCI-H460; test: Cytotoxicity against human H460 cells assessed as cell growth after 2 days by sulforhodamine B assay; assay type: functional; details: NCI-H460, 48 h; summary of the method: as §1
[3] = tested on: SF-268; test: Cytotoxicity against human SF268 cells assessed as cell growth after 2 days by sulforhodamine B assay; assay type: functional; details: SF-268, 48 h; summary of the method: as §1
[4] = Cytotoxicity against human erythrocytes assessed as hemolysis by spectrometric analysis; assay type: cell-based, Erythrocyte
Summary of the method: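 Human heparinized red blood cells were washed in PBS at pH 7.0 and suspended at 4% in sterile 5% glucose. Compounds from DMSO stocks were diluted in 5% glucose to final concentrations of 250 to 0.24 µg/ml and incubated with the cells at 37 °C. Released hemoglobin was read at 540 nm. HC50 is the concentration giving 50% lysis relative to the drug-free value.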

[5] = tested on: Candida albicans; test: Antifungal activity against Candida albicans ATCC 10213; assay type: functional
Summary of the method: (§2)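 CLSI M27-A3 broth microdilution in RPMI-1640 buffered to pH 7.0 with MOPS. Inoculum 1-5 × 10^3 CFU/mL. Compound twofold dilutions from 250 to 0.24 µg/ml, final DMSO <1%. Incubated at 35 °C in a moist, dark chamber and read at 48 h. MIC is the lowest concentration giving total growth inhibition. For MFC, 5 µL from clear wells was plated in duplicate on SDA; MFC is the lowest concentration with no growth.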

[6] = tested on: Candida tropicalis; test: Antifungal activity against Candida tropicalis C 131 2000; assay type: functional; summary of the method: as §2
[7] = tested on: Saccharomyces cerevisiae; test: Antifungal activity against Saccharomyces cerevisiae ATCC 9763; assay type: functional; summary of the method: as §2
[8] = tested on: Cryptococcus neoformans; test: Antifungal activity against Cryptococcus neoformans ATCC 32264; assay type: functional; summary of the method: as §2
[9] = tested on: Aspergillus fumigatus; test: Antifungal activity against Aspergillus fumigatus ATCC 26934; assay type: functional
Summary of the method: (§3)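 Broth microdilution per CLSI M38-A2 in RPMI-1640 with MOPS at pH 7.0. Inoculum 1-5 × 10^3 CFU/mL, with twofold compound dilutions spanning 250-0.24 µg/ml (final DMSO <1%). Plates incubated at 35 °C, moist and dark, and read when the control fungus had grown. MIC is total growth inhibition. MFC comes from subculturing clear wells in duplicate onto SDA.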

[10] = tested on: Aspergillus flavus; test: Antifungal activity against Aspergillus flavus ATCC 9170; assay type: functional; summary of the method: as §3
[11] = tested on: Aspergillus niger; test: Antifungal activity against Aspergillus niger ATCC 9029; assay type: functional; summary of the method: as §3
[12] = tested on: Nannizzia gypsea; test: Antifungal activity against Microsporum gypseum C 115 2000; assay type: functional
Summary of the method: (§4)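 Dermatophytes tested by CLSI M38-A2 microdilution in MOPS-buffered RPMI-1640 at pH 7.0. Inoculum 1-5 × 10^3 CFU/mL; compounds 250 to 0.24 µg/ml in twofold steps, final DMSO <1%. Incubated at 28 °C in a moist, dark chamber and read according to control growth. MIC is the lowest concentration with complete inhibition. MFC is the lowest concentration with no growth after duplicate subculture on SDA.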

[13] = tested on: Trichophyton rubrum; test: Antifungal activity against Trichophyton rubrum C 113 2000; assay type: functional; summary of the method: as §4
[14] = tested on: Trichophyton mentagrophytes; test: Antifungal activity against Trichophyton mentagrophytes ATCC 9972; assay type: functional; summary of the method: as §4

SMILES	GI50 [1]	GI50 [2]	GI50 [3]	HC50 [4]	MFC [5]	MIC [5]	MFC [6]	MIC [6]	MFC [7]	MIC [7]	MFC [8]	MIC [8]	MFC [9]	MIC [9]	MFC [10]	MIC [10]	MFC [11]	MIC [11]	MFC [12]	MIC [12]	further results
O=C1C=CC(=O)N1c1ccc(F)cc1F	> 10 µg/mL	> 10 µg/mL	> 10 µg/mL	> 250 µg/mL	31.2 µg/mL (≈ 149 µM)	15.6 µg/mL (≈ 74.7 µM)	31.2 µg/mL (≈ 149 µM)	15.6 µg/mL (≈ 74.7 µM)	15.6 µg/mL (≈ 74.7 µM)	7.81 µg/mL (≈ 37.3 µM)	7.81 µg/mL (≈ 37.3 µM)	7.81 µg/mL (≈ 37.3 µM)	31.2 µg/mL (≈ 149 µM)	31.2 µg/mL (≈ 149 µM)	62.5 µg/mL (≈ 299 µM)	62.5 µg/mL (≈ 299 µM)	31.2 µg/mL (≈ 149 µM)	15.6 µg/mL (≈ 74.7 µM)	7.81 µg/mL (≈ 37.3 µM)	3.9 µg/mL (≈ 18.6 µM)	MFC [13]: 7.81 µg/mL (≈ 37.3 µM); MIC [13]: 3.9 µg/mL (≈ 18.6 µM); MFC [14]: 7.81 µg/mL (≈ 37.3 µM); MIC [14]: 3.9 µg/mL (≈ 18.6 µM)
CC(C)(C)c1ccccc1N1C(=O)C=CC1=O	> 10 µg/mL	> 10 µg/mL	> 10 µg/mL	> 250 µg/mL	3.9 µg/mL (≈ 17 µM)	3.9 µg/mL (≈ 17 µM)	3.9 µg/mL (≈ 17 µM)	3.9 µg/mL (≈ 17 µM)	7.81 µg/mL (≈ 34.1 µM)	3.9 µg/mL (≈ 17 µM)	7.81 µg/mL (≈ 34.1 µM)	3.9 µg/mL (≈ 17 µM)	31.2 µg/mL (≈ 136 µM)	15.6 µg/mL (≈ 68.2 µM)	62.5 µg/mL (≈ 273 µM)	62.5 µg/mL (≈ 273 µM)	125 µg/mL (≈ 545 µM)	62.5 µg/mL (≈ 273 µM)	3.9 µg/mL (≈ 17 µM)	1.95 µg/mL (≈ 8.5 µM)	MFC [13]: 3.9 µg/mL (≈ 17 µM); MIC [13]: 1.95 µg/mL (≈ 8.5 µM); MFC [14]: 3.9 µg/mL (≈ 17 µM); MIC [14]: 1.95 µg/mL (≈ 8.5 µM)
CCCN1C(=O)C=CC1=O	> 10 µg/mL	> 10 µg/mL	> 10 µg/mL	> 250 µg/mL	125 µg/mL (≈ 898 µM)	62.5 µg/mL (≈ 449 µM)	125 µg/mL (≈ 898 µM)	62.5 µg/mL (≈ 449 µM)	31.2 µg/mL (≈ 225 µM)	15.6 µg/mL (≈ 112 µM)	15.6 µg/mL (≈ 112 µM)	7.81 µg/mL (≈ 56.1 µM)	31.2 µg/mL (≈ 225 µM)	15.6 µg/mL (≈ 112 µM)	15.6 µg/mL (≈ 112 µM)	15.6 µg/mL (≈ 112 µM)	15.6 µg/mL (≈ 112 µM)	15.6 µg/mL (≈ 112 µM)	7.81 µg/mL (≈ 56.1 µM)	3.9 µg/mL (≈ 28 µM)	MFC [13]: 7.81 µg/mL (≈ 56.1 µM); MIC [13]: 3.9 µg/mL (≈ 28 µM); MFC [14]: 7.81 µg/mL (≈ 56.1 µM); MIC [14]: 7.81 µg/mL (≈ 56.1 µM)
CN1C(=O)C=CC1=O	> 10 µg/mL	> 10 µg/mL	> 10 µg/mL	> 250 µg/mL	125 µg/mL (≈ 1130 µM)	62.5 µg/mL (≈ 563 µM)	62.5 µg/mL (≈ 563 µM)	31.2 µg/mL (≈ 281 µM)	15.6 µg/mL (≈ 141 µM)	7.81 µg/mL (≈ 70.3 µM)	62.5 µg/mL (≈ 563 µM)	15.6 µg/mL (≈ 141 µM)	62.5 µg/mL (≈ 563 µM)	15.6 µg/mL (≈ 141 µM)	31.2 µg/mL (≈ 281 µM)	15.6 µg/mL (≈ 141 µM)	15.6 µg/mL (≈ 141 µM)	7.81 µg/mL (≈ 70.3 µM)	7.81 µg/mL (≈ 70.3 µM)	7.81 µg/mL (≈ 70.3 µM)	MFC [13]: 15.6 µg/mL (≈ 141 µM); MIC [13]: 3.9 µg/mL (≈ 35.1 µM); MFC [14]: 15.6 µg/mL (≈ 141 µM); MIC [14]: 7.81 µg/mL (≈ 70.3 µM)
O=C1C=CC(=O)N1c1ccc(Cl)cc1	> 10 µg/mL	> 10 µg/mL	> 10 µg/mL	> 250 µg/mL	62.5 µg/mL (≈ 301 µM)	62.5 µg/mL (≈ 301 µM)	15.6 µg/mL (≈ 75.3 µM)	7.81 µg/mL (≈ 37.6 µM)	7.81 µg/mL (≈ 37.6 µM)	3.9 µg/mL (≈ 18.8 µM)	7.81 µg/mL (≈ 37.6 µM)	3.9 µg/mL (≈ 18.8 µM)	125 µg/mL (≈ 602 µM)	62.5 µg/mL (≈ 301 µM)	125 µg/mL (≈ 602 µM)	62.5 µg/mL (≈ 301 µM)	62.5 µg/mL (≈ 301 µM)	31.2 µg/mL (≈ 151 µM)	7.81 µg/mL (≈ 37.6 µM)	3.9 µg/mL (≈ 18.8 µM)	MFC [13]: 7.81 µg/mL (≈ 37.6 µM); MIC [13]: 3.9 µg/mL (≈ 18.8 µM); MFC [14]: 7.81 µg/mL (≈ 37.6 µM); MIC [14]: 3.9 µg/mL (≈ 18.8 µM)
O=C1C=CC(=O)N1c1ccc(Br)cc1	> 10 µg/mL	> 10 µg/mL	> 10 µg/mL	> 250 µg/mL	31.2 µg/mL (≈ 124 µM)	15.6 µg/mL (≈ 62 µM)	62.5 µg/mL (≈ 248 µM)	15.6 µg/mL (≈ 62 µM)	15.6 µg/mL (≈ 62 µM)	7.81 µg/mL (≈ 31 µM)	15.6 µg/mL (≈ 62 µM)	7.81 µg/mL (≈ 31 µM)	62.5 µg/mL (≈ 248 µM)	31.2 µg/mL (≈ 124 µM)	62.5 µg/mL (≈ 248 µM)	31.2 µg/mL (≈ 124 µM)	62.5 µg/mL (≈ 248 µM)	31.2 µg/mL (≈ 124 µM)	3.9 µg/mL (≈ 15.5 µM)	3.9 µg/mL (≈ 15.5 µM)	MFC [13]: 3.9 µg/mL (≈ 15.5 µM); MIC [13]: 1.95 µg/mL (≈ 7.74 µM); MFC [14]: 3.9 µg/mL (≈ 15.5 µM); MIC [14]: 1.95 µg/mL (≈ 7.74 µM)
O=C1C=CC(=O)N1c1ccc(I)cc1	> 10 µg/mL	> 10 µg/mL	> 10 µg/mL	> 250 µg/mL	62.5 µg/mL (≈ 209 µM)	31.2 µg/mL (≈ 104 µM)	62.5 µg/mL (≈ 209 µM)	31.2 µg/mL (≈ 104 µM)	7.81 µg/mL (≈ 26.1 µM)	7.81 µg/mL (≈ 26.1 µM)	15.6 µg/mL (≈ 52.3 µM)	7.81 µg/mL (≈ 26.1 µM)	125 µg/mL (≈ 418 µM)	62.5 µg/mL (≈ 209 µM)	125 µg/mL (≈ 418 µM)	62.5 µg/mL (≈ 209 µM)	125 µg/mL (≈ 418 µM)	62.5 µg/mL (≈ 209 µM)	7.81 µg/mL (≈ 26.1 µM)	3.9 µg/mL (≈ 13 µM)	MFC [13]: 7.81 µg/mL (≈ 26.1 µM); MIC [13]: 3.9 µg/mL (≈ 13 µM); MFC [14]: 7.81 µg/mL (≈ 26.1 µM); MIC [14]: 3.9 µg/mL (≈ 13 µM)
O=C1C=CC(=O)N1c1ccc(F)cc1	> 10 µg/mL	> 10 µg/mL	> 10 µg/mL	> 250 µg/mL	15.6 µg/mL (≈ 81.8 µM)	15.6 µg/mL (≈ 81.8 µM)	15.6 µg/mL (≈ 81.8 µM)	15.6 µg/mL (≈ 81.8 µM)	7.81 µg/mL (≈ 40.9 µM)	3.9 µg/mL (≈ 20.4 µM)	15.6 µg/mL (≈ 81.8 µM)	7.81 µg/mL (≈ 40.9 µM)	31.2 µg/mL (≈ 163 µM)	15.6 µg/mL (≈ 81.8 µM)	15.6 µg/mL (≈ 81.8 µM)	15.6 µg/mL (≈ 81.8 µM)	7.81 µg/mL (≈ 40.9 µM)	7.81 µg/mL (≈ 40.9 µM)	7.81 µg/mL (≈ 40.9 µM)	3.9 µg/mL (≈ 20.4 µM)	MFC [13]: 7.81 µg/mL (≈ 40.9 µM); MIC [13]: 3.9 µg/mL (≈ 20.4 µM); MFC [14]: 7.81 µg/mL (≈ 40.9 µM); MIC [14]: 3.9 µg/mL (≈ 20.4 µM)

— ChEMBL document CHEMBL1772954, “Antifungal, cytotoxic and SAR studies of a series of N-alkyl, N-aryl and N-alkylphenyl-1,4-pyrrolediones and related compounds” (Bioorg Med Chem, 2011)
